Assay outcomes deposited in PubChem BioAssay by Broad Institute.
The list is not random: actives were taken first. Their share in the collection is about 2.2%.
FGF22 binding – binders of recombinant human FGF22 by thermal shift; Q9HCT0; 340,000 compounds, 1.5% hits; activity (Tm shift, normalised), % at 9.99 µM; SYPRO orange fluorescence; percent of sucrose octasulfate shift, DMSO zero;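 active = mean Tm shift, scaled 0 neutral to 100 positive control, at about 1.3% or above, every replicate too, limit read from the data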
Target sequence (Q9HCT0 whole entry, looked up): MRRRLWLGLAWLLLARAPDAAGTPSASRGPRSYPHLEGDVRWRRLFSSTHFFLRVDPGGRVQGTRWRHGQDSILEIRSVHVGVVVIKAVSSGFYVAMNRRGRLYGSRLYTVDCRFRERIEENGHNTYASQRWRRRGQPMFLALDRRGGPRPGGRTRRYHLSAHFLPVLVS
S100A4 inh HTS – blocks human S100A4 binding to myosin IIA peptide; 360,000 compounds, 0.14% hits; P26447; inhibition, % at 10.7 µM; AID 652163; S100A4/TAMRA-MyoIIA peptide fluorescence polarization;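 active = mean inhibition of at least 70% across replicates, with every replicate also reaching that level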
Target sequence (P26447 whole entry, looked up): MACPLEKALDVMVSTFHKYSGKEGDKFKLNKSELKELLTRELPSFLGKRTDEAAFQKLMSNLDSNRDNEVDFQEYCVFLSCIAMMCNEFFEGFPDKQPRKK
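System – human S100A4 monomer protein, biochemical binding assay · Buffer or medium – Calcium-containing HEPES buffer, pH 7.2 · Timing – 5 min between mix addition and reading · Also added – TAMRA-labelled myosin IIA heavy-chain peptide probe, 5 nM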
dFosB act – mouse delta FosB homodimer activation; purified delta FosB, TAMRA-CDK5 oligo fluorescence polarization; percent of positive-control signal above neutral wells; P13346; AID 493131; activation, % at 25 µM; 340,000 compounds, 0.99% hits;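 active = mean activation above about 17%, with every replicate also reaching it, limit read from the data, passing the limit was not always enough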
Target sequence (P13346 whole entry, looked up): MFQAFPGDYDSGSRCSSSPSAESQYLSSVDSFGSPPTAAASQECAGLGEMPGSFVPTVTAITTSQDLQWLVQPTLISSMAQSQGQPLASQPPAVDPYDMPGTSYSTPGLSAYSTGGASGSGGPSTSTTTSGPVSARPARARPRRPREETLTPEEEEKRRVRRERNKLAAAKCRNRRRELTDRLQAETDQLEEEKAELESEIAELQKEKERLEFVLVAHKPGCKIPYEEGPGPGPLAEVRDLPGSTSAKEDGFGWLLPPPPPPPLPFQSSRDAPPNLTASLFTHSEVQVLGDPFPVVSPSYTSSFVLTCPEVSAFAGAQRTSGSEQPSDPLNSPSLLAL
CFTR F508del cor – CFTR F508del correction in bronchial cells; CFBE cells, YFP halide quenching; stimulated with forskolin plus potentiator P3; % fluorescence drop versus neutral controls; activity (quench increase), % at 7.58 µM; 350,000 compounds, 0.36% hits; AID 720511;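 active = mean added fluorescence quench of at least 8% versus neutral control, with both replicates also reaching 8%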;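 also: cells transiently co-express mutant CFTR-F508del with the halide-sensitive YFP; corrector assay measuring rescue of mutant channel to the surface after 24 h compound exposure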
Numbers without * were called inactive; nt = not tested or not shown; + = active, no number.

SMILES | FGF22 binding | S100A4 inh HTS | dFosB act | CFTR F508del cor
CCC(=O)N1CCC2(CC1)CN(Cc1cc(F)ccc1F)[C@@H](CO)c1[nH]c3cc(OC)ccc3c12 | 0 | 1 | nt | 2
Cc1ccc(NC(=O)Nc2ccon2)cc1Cl | 0 | 1 | 9 | -1
C[C@@H]1CCCCO[C@@H](CN(C)C(=O)c2ccccc2)[C@H](C)CN([C@@H](C)CO)C(=O)c2cc(NC(=O)c3ccncc3)ccc2O1 | nt | nt | nt | 2
CC(C)CNC(=O)CN1C(=O)NC(Cc2c[nH]c3ccccc23)C1=O (configuration not stated) | 43* | 8 | -3 | 0
COc1ccc(C(=O)N/N=C/c2c[nH]c3ccccc23)cc1 | 0 | -4 | -5 | -1
O=C(Nc1ccccc1C(=O)O)c1cc(S(=O)(=O)Nc2ccccc2)ccc1Cl | 2.8* | 2 | -7 | 1
C[C@H]1CN([C@@H](C)CO)C(=O)c2cc(NC(=O)NC3CCCCC3)ccc2O[C@@H]1CN(C)C(=O)Nc1ccccc1 | 0 | 157* | nt | -2
CC(C)c1onc(C(=O)Nc2cccc(Cl)c2)c1[N+](=O)[O-] | 43* | 4 | 0 | 0
CN1C(=O)c2cc(NC(=O)c3ccc(F)cc3)ccc2OC[C@@H]2O[C@H](CC(=O)O)CC[C@@H]21 | 0 | -2 | nt | 1
OCCN1CCN(c2nc(NCc3ccco3)c3ccccc3n2)CC1 | nt | nt | 7 | nt
O=C(Nc1cc(S(=O)(=O)Nc2ccccc2Cl)ccc1O)c1sc2cc(Cl)ccc2c1Cl | nt | nt | 101* | nt
Cc1cc(C)nc(N/N=C/c2ccc(Cl)cc2)n1 | 0 | -8 | -5 | 2
O=C(COC(=O)/C=C/c1cccs1)Nc1ccccc1Cl | 43* | 6 | -2 | 2
Cc1ccc(Nc2n[nH]c(=S)s2)cc1F | 46* | 5 | 9 | 0
O=S(=O)(Nc1ccc(-c2ccc3nncn3n2)cc1)c1ccc(Cl)s1 | 0 | -4 | -6 | 3
C[C@@H]1CN([C@H](C)CO)C(=O)Cc2cc(NC(=O)Nc3ccc(C(F)(F)F)cc3)ccc2O[C@H]1CN(C)Cc1ccc2c(c1)OCO2 | -1 | 101* | nt | -1
CCN(CC(=O)Nc1c(F)cccc1F)C(=O)c1ccc(N2CCCCC2)c([N+](=O)[O-])c1 | 0 | 3 | -3 | 2
c1cncc(CNc2ncnc3sc4c(c23)CCCC4)c1 | 0 | -1 | -3 | 5
Cc1cc(NC(=O)CSc2nc3c([nH]c4ccccc43)c(=O)n2-c2cccc(C(F)(F)F)c2)no1 | nt | nt | -2 | nt
O=C(O)CC1=C(Nc2ccccc2)C(=O)N(c2ccccc2)C1c1ccc(Br)cc1 (configuration not stated) | 43* | 2 | -5 | 1
CCOc1cc(CNCCc2c[nH]c3ccccc23)cc(Cl)c1OCC(N)=O | 0 | 5 | -8 | -2
COc1ccc(C(=O)NC(=S)Nc2ccc(N3CCCC3)cc2)cc1 | 42 | -2 | -4 | 0
O=C(Nc1cccc(F)c1)N1CC(=O)N2[C@H](C1)[C@@H](c1ccc(-c3ccccc3)cc1)[C@@H]2CO | nt | -4 | nt | -3
O=C(Nc1ccc2c(c1)[C@H]1C[C@@H](CC(=O)N3CCOCC3)O[C@H](CO)[C@H]1O2)C1CCC1 | 0 | nt | nt | 0
C[C@H]1CN([C@@H](C)CO)C(=O)c2cccc(NC(=O)Nc3ccc(F)cc3)c2O[C@H]1CN(C)CC1CC1 | 0 | -4 | nt | -1
SMILES | FGF22 binding | S100A4 inh HTS | dFosB act | CFTR F508del cor
CCOc1ccc(N2C(=O)/C(=C\c3ccc(O)c(OC)c3)S(=O)(=O)C2c2cccc([N+](=O)[O-])c2)cc1 (configuration not stated) | 44* | 0 | -4 | 2
Cc1cccc(C)c1-n1cccc1/C=C1/C(=N)N2C(=NC1=O)SN=C2S(C)(=O)=O | 44* | -3 | -5 | -4
CCCN(CCC)CC(O)Cn1cc(/C=C/C(=O)c2ccccc2)c2ccccc21 (configuration not stated) | 0 | -1 | -7 | -1
Cc1c(C(=O)C(=O)NCc2cccs2)c2ccccc2n1C | 43* | -3 | 2 | -2
C=C1C(=O)[C@]23C[C@H]1CCC2[C@@]1(C)C(C[C@@H]3O)[C@](C)(C(=O)OC)CC[C@@H]1OC(C)=O (some centres not stated) | nt | 6 | nt | -2
COCC#Cc1cnc2c(c1)C(=O)N([C@H](C)CO)C[C@@H](C)[C@H](CN(C)C(=O)C1CCC1)O2 | 0 | 0 | nt | 3
COc1cc(/C=C(\CC(=O)O)c2nc3ccccc3s2)cc(OC)c1O | 43* | -5 | -13 | 1
CCOc1ccccc1OCC(=O)NNC(=O)Cn1cnc2c1c(=O)n(C)c(=O)n2C | 44* | -4 | -12 | 0
CCCNC(=O)C[C@@H]1CC[C@H]2[C@H](COc3ccc(NC(=O)c4cccs4)cc3C(=O)N2C)O1 | 0 | 4 | nt | 3
COc1ccc(C(=O)Nc2ccc(N3CCCC3)cc2)cc1 | nt | nt | 29* | nt
CCN1C(=O)/C(=C2/Sc3ccccc3N2CC)S/C1=N\c1ncn[nH]1 | 44* | -4 | -46 | 0
O=C(O)C1CCCCC1C(=O)Nc1nc(-c2ccc(Cl)s2)cs1 (configuration not stated) | 43* | -16 | 0 | nt
CCOC(=O)CNC(=O)CSc1nnc(NC(=O)c2ccccc2Cl)s1 | 43* | -5 | -5 | 2
O=C(NCc1ccccn1)c1n[nH]c(=O)c2ccccc12 | 0 | -1 | -6 | 8.6*
CN1C(=O)c2cc(NC(=O)c3ccc(C(F)(F)F)cc3)ccc2OC[C@@H]2O[C@H](CC(=O)O)CC[C@@H]21 | 0 | -3 | nt | 1
Cc1ccc(NC(=O)C2CCCN(S(=O)(=O)c3cccnc3)C2)c(C)c1 (configuration not stated) | 44* | 0 | 4 | 2
CNC[C@H]1Oc2ccc(NC(=O)Nc3ccccc3)cc2CC(=O)N([C@@H](C)CO)C[C@H]1C | 0 | -5 | nt | -1
COc1cc2c[n+](C)c3c4ccccc4ccc3c2cc1OC | 0 | 2 | 6 | 9.7*
CCCNC(=O)/C=C/C(=O)O | 44* | 2 | 2 | 1
COc1ccc(/C=N/NC(=O)c2cc(OC)c(OC)c(OC)c2)cc1CN1CCc2cc(OC)c(OC)cc2C1C (configuration not stated) | 0 | 3 | -13 | -2
O=C(Cn1cc2c(n1)CCCCC2)NC1CCN(Cc2ccccc2)CC1 | 43* | -3 | -1 | -4
C[C@H](CO)N1C[C@H](C)[C@H](CN(C)S(=O)(=O)c2cccs2)Oc2ccc(NC(=O)NC3CCCCC3)cc2C1=O | 0 | -1 | nt | -1
C[C@H](CO)N1C[C@H](C)[C@@H](CN(C)C(=O)Nc2cccc3ccccc23)Oc2ccc(NC(=O)Nc3ccc4c(c3)OCO4)cc2C1=O | -1 | 26 | nt | 0
C[C@@H]1CN([C@H](C)CO)C(=O)c2cccc(NC(=O)c3ccc(-c4nccs4)cc3)c2O[C@@H]1CN(C)C(=O)Nc1ccccc1 | 3.2* | 3 | nt | -1
